Assay results as given in ChEMBL document CHEMBL2390931, “Synthesis and antifungal activity of some s-mercaptotriazolobenzothiazolyl amino acid derivatives” (2013).
In brackets after ≈: the same amount, converted by molar mass. Activity calls are given as the source filed them. No cut-off for these calls is given here.

Tests used:
Type in all cases: functional
[1] = test system: Aspergillus flavus; experiment: Antifungal activity against Aspergillus flavus by agar diffusion technique
In short: (§1)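 Clinical isolates (A. flavus mold; C. albicans yeast), spore suspension standardized at 10⁴ CFU/mL. DMSO stocks diluted to a concentration series. Approximate MIC by agar diffusion (well technique), taken as the concentration giving minimal inhibition around the well.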

[2] = test system: Aspergillus flavus; experiment: Antifungal activity against Aspergillus flavus at 100 ppm
In short: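 Clinical isolate of A. flavus (mold) tested by agar diffusion, well technique, using a standardized spore suspension of 10⁴ CFU/mL. Compounds were dissolved in dimethylsulphoxide and diluted from a parent stock.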

[3] = test system: Candida albicans; experiment: Antifungal activity against Candida albicans at 1000 ppm; conditions: read-out: DIZ
In short: (§2)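 Agar well diffusion against clinical isolates (A. flavus mold; C. albicans yeast); standardized spore suspension 10⁴ CFU/mL. Compounds dissolved in DMSO as a parent stock, diluted to test levels (100, 300, 500, 1000 ppm).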

[4] = test system: Aspergillus flavus; experiment: Antifungal activity against Aspergillus flavus at 300 ppm; in short: as §2
[5] = test system: Candida albicans; experiment: Antifungal activity against Candida albicans up to 24 hrs
In short: (§3)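 MFC in tubes of standardized spore suspension (10⁴ CFU/mL) of clinical isolates, each dosed with compound at increasing concentrations starting from the MIC. Controls: solvent at its highest level, and fluconazole. CFU counted and viability checked at intervals over 0–24 h. MFC is the lowest concentration killing about 99% of viable CFU.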

[6] = test system: Aspergillus flavus; experiment: Antifungal activity against Aspergillus flavus at 500 ppm; conditions: for zone of inhibition at 500 ppm: read-out: DIZ; in short: as §2
[7] = test system: Aspergillus flavus; experiment: Antifungal activity against Aspergillus flavus up to 24 hrs; in short: as §3
[8] = test system: Candida albicans; experiment: Antifungal activity against Candida albicans by agar diffusion technique; in short: as §1
[9] = test system: Candida albicans; experiment: Antifungal activity against Candida albicans at 300 ppm; conditions: for zone of inhibition at 300 ppm: read-out: DIZ; in short: as §2
[10] = test system: Candida albicans; experiment: Antifungal activity against Candida albicans at 100 ppm; in short: as §2
[11] = test system: Candida albicans; experiment: Antifungal activity against Candida albicans at 500 ppm; conditions: for zone of inhibition at 500 ppm: read-out: DIZ; in short: as §2
[12] = test system: Aspergillus flavus; experiment: Antifungal activity against Aspergillus flavus at 1000 ppm; conditions: for zone of inhibition at 1000 ppm: read-out: DIZ; in short: as §2

Row | SMILES | MIC [1] | diameter of the inhibition zone (DIZ) [2] | zone of inhibition at 1000 ppm [3] [mm] | diameter of the inhibition zone (DIZ) [4] | MFC [5] | diameter of the inhibition zone (DIZ) [6] | MFC [7] | MIC [8] [µg/mL] | diameter of the inhibition zone (DIZ) [9] | diameter of the inhibition zone (DIZ) [10] | diameter of the inhibition zone (DIZ) [11] | zone of inhibition at 1000 ppm [12] [mm] | zone of inhibition at 300 ppm [9] [mm] | zone of inhibition at 500 ppm [11] [mm] | zone of inhibition at 500 ppm [6] [mm] | zone of inhibition at 300 ppm ([4]; read-out: DIZ) [mm] | zone of inhibition at 100 ppm ([10]; read-out: DIZ) [mm] | diameter of the inhibition zone (DIZ) [12]
1 | COC(=O)CCNC(=O)CSc1nnc2sc3ccccc3n12 | inactive | inactive | < 10 | inactive | inactive | inactive | inactive | 1000 (≈ 2850 µM) | inactive | inactive | inactive | < 10 |  |  |  |  |  | 
2 | O=C(O)CSc1nnc2sc3ccccc3n12 | 1000 µg/mL (≈ 3770 µM) | inactive | 10 | inactive | inactive | inactive | 500 µg/mL (≈ 1880 µM) | 300 (≈ 1130 µM) |  | inactive |  | < 10 | < 10 | < 10 |  |  |  | 
3 | O=C(O)CCSc1nnc2sc3ccccc3n12 | 500 µg/mL (≈ 1790 µM) | inactive | > 16 | inactive | inactive |  | inactive | 300 (≈ 1070 µM) |  | inactive |  | 10 | < 10 | 10 | < 10 |  |  | 
4 | O=C(CSc1nnc2sc3ccccc3n12)N(C(=O)NC1CCCCC1)C1CCCCC1 | 300 µg/mL (≈ 636 µM) | inactive | > 16 |  | inactive |  | 500 µg/mL (≈ 1060 µM) | 100 (≈ 212 µM) |  |  |  | > 16 | < 10 | 10 | 10 | < 10 | < 10 | 
5 | COC(=O)[C@H](CCSC)NC(=O)CSc1nnc2sc3ccccc3n12 | inactive | inactive | < 10 | inactive | inactive | inactive | inactive | 1000 (≈ 2440 µM) | inactive | inactive | inactive |  |  |  |  |  |  | inactive
6 | COC(=O)CCn1nc2sc3ccccc3n2c1=S | 1000 µg/mL (≈ 3410 µM) | inactive | > 16 | inactive | inactive | inactive | inactive | 300 (≈ 1020 µM) |  | inactive |  | < 10 | < 10 | < 10 |  |  |  | 
